In ChEMBL document CHEMBL1123201, “7-(Trifluoromethyl)-4-aminoquinoline hypotensives: novel peripheral sympatholytics” (J Med Chem, 1986):
Values joined by “and” are separate entries in the source; they are usually repeats but may differ in a detail not shown here. Identical values can stand only once. Active and inactive are the calls of the source. The calls are words filed in the database; no cut-off is given here.

How the values were obtained:
Rattus norvegicus [1] = assay: Compound was tested for hypotensive activity by measuring the average change in mean arterial blood pressure in mmHg after 4 hr at 0.1 mg/Kg oral dosing of a conscious rat; type: functional, Artery
Summary of the method: (§1)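 Restrained (towel-wrapped, to raise sympathetic tone) conscious female Sprague-Dawley rats with chronic indwelling aortic cannulas exteriorized at the nape; blood pressure recorded directly by transducer before and 4 and 24 h after oral dosing. Compound suspended in carboxymethylcellulose vehicle, 10 mL/kg; doses 50 to 0.05 mg/kg. Two rats averaged per time point; average change ≥5 mmHg taken as significant (p < 0.05).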

Rattus norvegicus [2] = assay: Hypotensive activity in conscious rat 4 hr after 5 mg/kg p.o. administration.; type: functional; details: route oral; summary of the method: as §1
Mus musculus [3] = species: Mus musculus; assay: Lowest dose of compound associated with unacceptable clinical signs.; type: functional
[4] = Acute toxicity was determined in mice; type: organism-based; details: mouse, in vivo
Mus musculus [5] = species: Mus musculus; assay: Lowest dose of compound associated with clinical signs.; type: functional
Rattus norvegicus [6] = assay: Compound was tested for hypotensive activity by measuring the average change in mean arterial blood pressure in mmHg after 24 hr at 0.1 mg/Kg oral dosing of a conscious rat; type: functional, Artery; summary of the method: as §1
Rattus norvegicus [7] = assay: Hypotensive activity in conscious rat 24 hr after 5 mg/kg p.o. administration.; type: functional; details: route oral; summary of the method: as §1
Rattus norvegicus [8] = assay: Compound was tested for hypotensive activity by measuring the average change in mean arterial blood pressure in mmHg after 4 hr at 50 mg/Kg oral dosing of a conscious rat; type: functional, Artery; summary of the method: as §1
Rattus norvegicus [9] = assay: Compound was tested for hypotensive activity by measuring the average change in mean arterial blood pressure in mmHg after 24 hr at 50 mg/Kg oral dosing of a conscious rat; type: functional, Artery; summary of the method: as §1
Rattus norvegicus [10] = assay: Compound was tested for hypotensive activity by measuring the average change in mean arterial blood pressure in mmHg after 24 hr at 150 mg/Kg oral dosing of a conscious rat; type: functional, Artery
Rattus norvegicus [11] = assay: Compound was tested for hypotensive activity by measuring the average change in mean arterial blood pressure in mmHg after 4 hr at 150 mg/Kg oral dosing of a conscious rat; type: functional, Artery
Rattus norvegicus [12] = assay: Compound was tested for hypotensive activity by measuring the average change in mean arterial blood pressure in mmHg after 24 hr at 0.5 mg/Kg oral dosing of a conscious rat; type: functional, Artery; summary of the method: as §1
Mus musculus [13] = species: Mus musculus; assay: Lowest dose of compound associated with clinical signs; NA is Not Acceptable.; type: functional, organism-based
Rattus norvegicus [14] = assay: Compound was tested for hypotensive activity by measuring the average change in mean arterial blood pressure in mmHg after 4 hr at 0.5 mg/Kg oral dosing of a conscious rat; type: functional, Artery; summary of the method: as §1
Rattus norvegicus [15] = assay: Compound was tested for hypotensive activity by measuring the average change in mean arterial blood pressure in mmHg at 4 hr after at 50 mg/Kg oral dosing of a conscious rat; type: functional, Artery; summary of the method: as §1
Rattus norvegicus [16] = assay: Compound was tested for hypotensive activity by measuring the average change in mean arterial blood pressure in mmHg 24 hr after at 50 mg/Kg oral dosing of a conscious rat; type: functional, Artery; summary of the method: as §1
Rattus norvegicus [17] = assay: Compound was tested for hypotensive activity by measuring the average change in mean arterial blood pressure in mmHg after 4 hr at 10 mg/Kg oral dosing of a conscious rat; type: functional, Artery; summary of the method: as §1
Mus musculus [18] = species: Mus musculus; assay: Lowest dose of compound associated with clinical signs; type: functional
Rattus norvegicus [19] = assay: Compound was tested for hypotensive activity by measuring the average change in mean arterial blood pressure in mmHg after 24 hr at 10 mg/Kg oral dosing of a conscious rat; type: functional, Artery; summary of the method: as §1
Rattus norvegicus [20] = assay: Compound was tested for hypotensive activity by measuring the average change in mean arterial blood pressure in mmHg at 3 mg/Kg oral dosing of a conscious rat; IA is Inactive; type: functional, organism-based; details: Artery; summary of the method: as §1

Structure (SMILES) | Activity (Rattus norvegicus [2]) [mmHg] | Dose (Mus musculus [3]) [mg/kg] | LD50 [4] [mg/kg] | Activity (Rattus norvegicus [7]) [mmHg] | Activity (Rattus norvegicus [8]) [mmHg] | Activity (Rattus norvegicus [9]) [mmHg] | also measured
O=C(c1ccc(Nc2ccnc3cc(C(F)(F)F)ccc23)cc1)N1CC=C(c2ccc(Cl)cc2)CC1 | -7 | 316 | 1000 | -16 |  |  | Activity (Rattus norvegicus [1]): -3 mmHg; Dose (Mus musculus [5]): <100 mg/kg; Activity (Rattus norvegicus [6]): -11 mmHg
O=C(c1ccc(Nc2ccnc3cc(C(F)(F)F)ccc23)cc1)N1CCN(c2ccccc2)CC1 |  |  |  |  | 4 | -13 | 
COc1ccc(N2CCN(Cc3ccc(Nc4ccnc5cc(C(F)(F)F)ccc45)cc3)CC2)cc1 |  |  |  |  | 1 | -1 | Activity (Rattus norvegicus [10]): -16 mmHg; Activity (Rattus norvegicus [11]): -5 mmHg
COc1ccc(C2=CCN(C(=O)c3ccc(Nc4ccnc5cc(C(F)(F)F)ccc45)cc3)CC2)cc1 | -6 |  |  | -2 |  |  | 
Cc1cccc(C2=CCN(C(=O)c3ccc(Nc4ccnc5cc(C(F)(F)F)ccc45)cc3)CC2)c1 | -8 |  |  | -8 |  |  | 
O=C(c1ccc(Nc2ccnc3cc(C(F)(F)F)ccc23)cc1)N1CCC(O)(c2ccc(Cl)cc2)CC1 |  | <100 | 237 |  |  |  | Activity (Rattus norvegicus [12]): -22 mmHg; DOSE (Mus musculus [13]): Not acceptable; Activity (Rattus norvegicus [14]): -19 mmHg
O=C(c1ccc(Nc2ccnc3cc(C(F)(F)F)ccc23)cc1)N1CCNCC1 |  | 1000 | 1780 |  |  |  | Activity (Rattus norvegicus [15]): -15 mmHg; Activity (Rattus norvegicus [16]): -22 mmHg; Activity (Rattus norvegicus [17]): -7 mmHg; Dose (Mus musculus [18]): 100 mg/kg; Activity (Rattus norvegicus [19]): -8 mmHg; Activity (Rattus norvegicus [20]): inactive
CS(=O)(=O)c1ccc(N2CCN(C(=O)c3ccc(Nc4ccnc5cc(C(F)(F)F)ccc45)cc3)CC2)cc1 | -10 | 1000 | 3160 | -16 |  |  | Activity (Rattus norvegicus [12]): -5 mmHg; Dose (Mus musculus [5]): 316 mg/kg; Activity (Rattus norvegicus [14]): -7 mmHg
COc1cc(N2CCN(C(=O)c3ccc(Nc4ccnc5cc(C(F)(F)F)ccc45)cc3)CC2)nc(OC)n1 | -10 | <100 | > 3160 | -24 | -13 | -29 | Activity (Rattus norvegicus [12]): -12 mmHg; Dose (Mus musculus [5]): <100 mg/kg; Activity (Rattus norvegicus [14]): -2 mmHg
COc1ccc(S(=O)(=O)N2CCN(C(=O)c3ccc(Nc4ccnc5cc(C(F)(F)F)ccc45)cc3)CC2)cc1 | -6 |  |  | -3 |  |  | 
Fc1ccc(N2CCN(Cc3ccc(Nc4ccnc5cc(C(F)(F)F)ccc45)cc3)CC2)cc1 |  |  |  |  | -4 | -18 | Activity (Rattus norvegicus [2]; 5 mg/kg): -7 mmHg and -9 mmHg
COc1ccc(N2CCN(C(=O)c3ccc(Nc4ccnc5cc(C(F)(F)F)ccc45)cc3)CC2)cc1 |  |  |  |  | -19 | -18 | 
O=C(c1ccc(Nc2ccnc3cc(C(F)(F)F)ccc23)cc1)N1CCN(c2[nH]cnc3ncnc2-3)CC1 |  |  |  |  | -4 | -3 | 
Cc1cc(N2CCN(C(=O)c3ccc(Nc4ccnc5cc(C(F)(F)F)ccc45)cc3)CC2)nc(N)n1 |  |  |  |  | -3 | -4 | 
